Measured values published in ChEMBL document CHEMBL4715738, “In Vitro Antibacterial Activity of Curcumin-Polymyxin B Combinations against Multidrug-Resistant Bacteria Associated with Traumatic Wound Infections” (J Nat Prod, 2016).
Converted amounts (≈) assume the structure as drawn.

Columns and labels:
Enterococcus faecium [1] = assay: Antibacterial activity against vancomycin-resistant Enterococcus faecium OEF42 assessed as reduction in bacterial growth incubated for 24 hrs; type: functional
Streptococcus pyogenes [2] = assay: Antibacterial activity against Streptococcus pyogenes SPY3 assessed as reduction in bacterial growth incubated for 24 hrs; type: functional
Pseudomonas aeruginosa [3] = assay: Antibacterial activity against Pseudomonas aeruginosa ATCC 27853 assessed as reduction in bacterial growth incubated for 24 hrs; type: functional
[4] = system: Stenotrophomonas maltophilia; assay: Antibacterial activity against Stenotrophomonas maltophilia SMS01 assessed as reduction in bacterial growth incubated for 24 hrs; type: functional
Streptococcus pyogenes [5] = assay: Antibacterial activity against Streptococcus pyogenes SPY2 assessed as reduction in bacterial growth incubated for 24 hrs; type: functional
Enterococcus faecium [6] = assay: Antibacterial activity against vancomycin-resistant Enterococcus faecium OEF65 assessed as reduction in bacterial growth incubated for 24 hrs; type: functional
Enterococcus faecalis = assay: Antibacterial activity against Enterococcus faecalis ATCC 29212 assessed as reduction in bacterial growth incubated for 24 hrs; settings: ATCC 29212, 24 h
Acinetobacter baumannii [7] = assay: Antibacterial activity against Acinetobacter baumannii AB16 harboring OXA-23 clone 2 assessed as reduction in bacterial growth incubated for 24 hrs; type: functional
[8] = system: Stenotrophomonas maltophilia; assay: Antibacterial activity against Stenotrophomonas maltophilia SMB07 assessed as reduction in bacterial growth incubated for 24 hrs in presence of curcumin; type: functional
Streptococcus pyogenes [9] = assay: Synergistic antibacterial activity against Streptococcus pyogenes SPY1 assessed as fractional inhibitory concentration index measured after 24 hrs in presence of curcumin by checkerboard assay; type: functional
How it was run: (§1)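 FICI calculated from combination MICs; ≤0.5 taken as synergy and >0.5–4.0 as additive. Where an MIC was not reached, the dilution above the highest concentration tested was used in the calculation. Run in triplicate and reported as means.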

Acinetobacter baumannii [10] = assay: Antibacterial activity against Acinetobacter baumannii NCTC 19606 assessed as reduction in bacterial growth incubated for 24 hrs in presence of curcumin; type: functional
Streptococcus pyogenes [11] = assay: Antibacterial activity against Streptococcus pyogenes SPY1 assessed as reduction in bacterial growth incubated for 24 hrs; type: functional
Acinetobacter baumannii [12] = assay: Antibacterial activity against Acinetobacter baumannii NCTC 19606 assessed as reduction in bacterial growth incubated for 24 hrs; type: functional
[13] = system: Stenotrophomonas maltophilia; assay: Synergistic antibacterial activity against Stenotrophomonas maltophilia NCTC 10258 assessed as fractional inhibitory concentration index measured after 24 hrs in presence of curcumin by checkerboard assay; type: functional; how it was run: as §1
[14] = system: Stenotrophomonas maltophilia; assay: Antibacterial activity against Stenotrophomonas maltophilia SMB07 assessed as reduction in bacterial growth incubated for 24 hrs; type: functional
Staphylococcus aureus [15] = assay: Antibacterial activity against Staphylococcus aureus ATCC 25923 assessed as reduction in bacterial growth incubated for 24 hrs; type: functional
Escherichia coli [16] = assay: Antibacterial activity against Escherichia coli EC2 harboring CTX-M-15 assessed as reduction in bacterial growth incubated for 24 hrs; type: functional
Staphylococcus aureus [17] = assay: Antibacterial activity against methicillin-resistant Staphylococcus aureus NCTC 12493 assessed as reduction in bacterial growth incubated for 24 hrs in presence of curcumin; type: functional
Staphylococcus aureus [18] = assay: Antibacterial activity against methicillin-resistant Staphylococcus aureus NCTC 12493 assessed as reduction in bacterial growth incubated for 24 hrs; type: functional
Escherichia coli [19] = assay: Antibacterial activity against Escherichia coli EC204 harboring NDM-1 assessed as reduction in bacterial growth incubated for 24 hrs; type: functional
Pseudomonas aeruginosa [20] = assay: Antibacterial activity against Pseudomonas aeruginosa PAO1 assessed as reduction in bacterial growth incubated for 24 hrs; type: functional
Staphylococcus aureus [21] = assay: Antibacterial activity against vancomycin-intermediate resistant Staphylococcus aureus Mu50 assessed as reduction in bacterial growth incubated for 24 hrs; type: functional
Acinetobacter baumannii [22] = assay: Antibacterial activity against Acinetobacter baumannii AB14 harboring OXA-23 clone 1 assessed as reduction in bacterial growth incubated for 24 hrs; type: functional
[23] = system: Stenotrophomonas maltophilia; assay: Antibacterial activity against Stenotrophomonas maltophilia NCTC 10258 assessed as reduction in bacterial growth incubated for 24 hrs; type: functional
Escherichia coli [24] = assay: Synergistic antibacterial activity against Escherichia coli EC2 harboring CTX-M-15 assessed as fractional inhibitory concentration index measured after 24 hrs in presence of curcumin by checkerboard assay; type: functional
How it was run: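 FICI was derived from checkerboard MICs. Synergy was defined as FICI ≤ 0.5 and additive as FICI > 0.5−4.0. Where an MIC was not reached, the dilution above the maximum dose was used in the FICI calculation. Experiments were run in triplicate and reported as means.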

Acinetobacter baumannii [25] = assay: Antibacterial activity against Acinetobacter baumannii AB12 harboring OXA-23 assessed as reduction in bacterial growth incubated for 24 hrs; type: functional
Pseudomonas aeruginosa [26] = assay: Antibacterial activity against Pseudomonas aeruginosa PA14 assessed as reduction in bacterial growth incubated for 24 hrs; type: functional
Pseudomonas aeruginosa [27] = assay: Antibacterial activity against Pseudomonas aeruginosa PA30 harboring VIM-2 assessed as reduction in bacterial growth incubated for 24 hrs; type: functional
Escherichia coli [28] = assay: Antibacterial activity against Escherichia coli NCTC 12241 assessed as reduction in bacterial growth incubated for 24 hrs; type: functional
Escherichia coli [29] = assay: Potentiation of polymyxin B-induced antibacterial activity against Escherichia coli EC2 harboring CTX-M-15 assessed as fold reduction in polymyxin B MIC measured after 24 hrs […] checkerboard assay; type: functional
How it was run: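 Combination MICs from the checkerboard used for FICI calculation. Where no MIC was reached, the dilution above the top dose was used in the FICI. Run in triplicate; mean values reported.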

Acinetobacter baumannii [30] = assay: Bactericidal activity against Acinetobacter baumannii NCTC 19606 assessed as bacterial cell death at 0.5 fold MIC measured after 4 to 6 hrs in presence of polymyxin B at MIC by time kill assay relative to control; type: functional; settings: time 4-6 hrs
How it was run: (§2)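 Time-kill in 10 mL Mueller-Hinton 2 broth, 37 °C with continuous agitation, 24 h. Inoculum was a 1/1000 dilution of a 16 h overnight culture, about 10^6 CFU/mL. Single agents at 1× MIC; combination at 1× MIC polymyxin B plus 0.5× MIC curcumin. Samples at 0, 2, 4, 6 and 24 h were serially diluted and plated on IsoSensitest agar for CFU/mL.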

Streptococcus pyogenes [31] = assay: Antibacterial activity against Streptococcus pyogenes SPY3 assessed as reduction in bacterial growth incubated for 24 hrs in presence of polymyxin B; type: functional
[32] = system: Stenotrophomonas maltophilia; assay: Bactericidal activity against Stenotrophomonas maltophilia NCTC 102586 assessed as bacterial cell death at 0.5 fold MIC measured after 4 to 6 hrs in presence of polymyxin B at MIC by time kill assay relative to control; type: functional; settings: time 4-6 hrs; how it was run: as §2
Pseudomonas aeruginosa [33] = assay: Antibacterial activity against Pseudomonas aeruginosa ATCC 27853 assessed as log reduction in colony forming units at 0.5 fold MIC measured after 24 hrs by time kill assay; type: functional; settings: in the assay text read “1 fold MIC” for “0.5 fold MIC”
How it was run: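 Time-kill in Mueller-Hinton 2 broth. Inoculum was a 1/1000 dilution of a 16 h overnight culture, about 10^6 CFU/mL, 10 mL per tube. Arms were each agent alone at ×1 MIC, or the combination at ×1 MIC plus ×0.5 MIC partner. Incubated at 37 °C with continuous agitation for 24 h. Samples taken at 0, 2, 4, 6 and 24 h, serially diluted and plated on IsoSensitest agar for CFU counts.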

[34] = system: Stenotrophomonas maltophilia; assay: Potentiation of polymyxin B-induced antibacterial activity against Stenotrophomonas maltophilia NCTC 10258 assessed as fold reduction in polymyxin B MIC measured after 24 hrs in presence of polymyxin B by checkerboard assay; type: functional

Row | Compound | MIC (Enterococcus faecium [1]) [µM] | MIC (Streptococcus pyogenes [2]) [µM] | MIC (Pseudomonas aeruginosa [3]) [µM] | MIC [4] [µM] | MIC (Streptococcus pyogenes [5]) [µM] | MIC (Enterococcus faecium [6]) [µM] | MIC (Enterococcus faecalis) [µM] | MIC (Acinetobacter baumannii [7]) [µM] | MIC (Streptococcus pyogenes [11]) [µM] | MIC (Acinetobacter baumannii [12]) [µM] | MIC [14] [µM] | MIC (Staphylococcus aureus [15]) [µM] | MIC (Escherichia coli [16]) [µM] | MIC (Staphylococcus aureus [18]) [µM] | MIC (Escherichia coli [19]) [µM] | MIC (Pseudomonas aeruginosa [20]) [µM] | MIC (Staphylococcus aureus [21]) [µM] | MIC (Acinetobacter baumannii [22]) [µM] | MIC [23] [µM] | MIC (Acinetobacter baumannii [25]) [µM] | further results
1 | CC[C@H](C)CCCCC(=O)N[C@@H](CCN)C(=O)N[C@H](C(=O)N[C@@H](CCN)C(=O)N[C@H]1CCNC(=O)[C@H]([C@@H](C)O)NC(=O)[C@H](CCN)NC(=O)[C@H](CCN)NC(=O)[C@H](CC(C)C)NC(=O)[C@@H](Cc2ccccc2)NC(=O)[C@H](CCN)NC1=O)[C@@H](C)O.O=S(=O)(O)O | 98 | 3.1 | 0.39 | 6.1 | 12.3 | 49 | 98 | 0.19 | 6.1 | 0.19 | 1.5 | 98 | 0.096 | 98 | 0.096 | 0.78 | 98 | 0.096 | 1.5 | 0.19 | MIC [8]: 0.0313 µM; fractional inhibitory concentration index (FICI) (Streptococcus pyogenes [9]): 0.094; MIC (Acinetobacter baumannii [10]): 0.012 µM; fractional inhibitory concentration index (FICI) [13]: 0.012; MIC (Staphylococcus aureus [17]): 0.79 µM; fractional inhibitory concentration index (FICI) (Escherichia coli [24]): 0.266; MIC (Pseudomonas aeruginosa [26]): 0.78 µM; MIC (Pseudomonas aeruginosa [27]): 0.39 µM; MIC (Escherichia coli [28]): 0.048 µM
2 | COc1cc(/C=C/C(=O)CC(=O)/C=C/c2ccc(O)c(OC)c2)ccc1O [CURCUMIN] | 350 (≈ 129 µg/mL) | 174 (≈ 64.1 µg/mL) | 1390 (≈ 512 µg/mL) | 2780 (≈ 1020 µg/mL) | 174 (≈ 64.1 µg/mL) | 174 (≈ 64.1 µg/mL) | 350 (≈ 129 µg/mL) | 2780 (≈ 1020 µg/mL) | 350 (≈ 129 µg/mL) | 2780 (≈ 1020 µg/mL) | 2780 (≈ 1020 µg/mL) | 2780 (≈ 1020 µg/mL) | 2780 (≈ 1020 µg/mL) | 2780 (≈ 1020 µg/mL) | 2780 (≈ 1020 µg/mL) | 1390 (≈ 512 µg/mL) | 2780 (≈ 1020 µg/mL) | 1390 (≈ 512 µg/mL) | 2780 (≈ 1020 µg/mL) | 2780 (≈ 1020 µg/mL) | fold change (FC) (Escherichia coli [29]): 3; Activity (Acinetobacter baumannii [30]): 100%; MIC (Streptococcus pyogenes [31]): 43 µM; Activity [32]: 100%; Activity (Pseudomonas aeruginosa [33]): 2 log10CFU/ml; MIC (Pseudomonas aeruginosa [26]): 1390 µM (≈ 512 µg/mL); MIC (Pseudomonas aeruginosa [27]): 2780 µM (≈ 1020 µg/mL); MIC (Escherichia coli [28]): 2780 µM (≈ 1020 µg/mL); fold change (FC) [34]: 3
